Compound activity from PubChem BioAssay.
Most compounds without a hit are left out; they make up all but 2% or so of the library.
TROY signal inh: inhibitors of TROY-driven NF-kB signaling, primary screen, Q293 LMP1-TROYcd cells, NF-kB luciferase, uHTS. Q293 LMP1-TROYcd NF-kB luciferase reporter, 4 h. inhibition, % at 10 µM. 360,000 tested, 0.98% active. AID 1347056, 2019;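 active = compounds whose plate-normalised and pattern-corrected inhibition of the luciferase reporter signal at the single screening dose is 50% or more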
NR2E3 ag-1: inhibitors of NR2E3-RetCOR corepressor binding, primary screen, NR2E3 agonist project, biochemical, TR-FRET, GST-NR2E3, biotin-RetCOR; 320,000 tested, 0.12% active; inhibition of corepressor binding, % at 4.78 µM; 1536-well;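 active = percent inhibition above the cutoff of mean plus 3 SD of all tested compounds, set per screening campaign, cut at about 20% in these data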;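 also: 0% = DMSO wells and 100% = biotin wells as full block of FRET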
Target sequence (Q9Y5X4 whole entry, looked up): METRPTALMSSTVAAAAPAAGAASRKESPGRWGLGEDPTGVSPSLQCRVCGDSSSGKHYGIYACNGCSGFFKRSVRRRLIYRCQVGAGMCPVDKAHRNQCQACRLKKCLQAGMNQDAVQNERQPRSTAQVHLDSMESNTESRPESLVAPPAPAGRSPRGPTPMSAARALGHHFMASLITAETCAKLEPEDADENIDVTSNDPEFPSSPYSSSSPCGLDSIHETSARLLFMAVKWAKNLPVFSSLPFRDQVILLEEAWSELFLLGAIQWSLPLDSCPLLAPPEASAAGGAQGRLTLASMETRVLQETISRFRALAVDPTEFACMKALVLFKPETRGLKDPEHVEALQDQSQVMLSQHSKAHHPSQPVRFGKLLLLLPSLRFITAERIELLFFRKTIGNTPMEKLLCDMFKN
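System: GST-tagged NR2E3 plus biotinylated RetCOR corepressor; Buffer or medium: pH 7.5 Tris-based buffer; Probe or stimulus: RetCOR corepressor, biotinylated, 7 nM; Doses: compound at 4.8 µM, single dose; Schedule: 5 h incubation at 4 °C; Technique: time-resolved FRET; Evaluation: percent inhibition of TR-FRET ratio; Replication: one well per compound, singlicate testing.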
NR2E3 ag-2: NR2E3 agonists in two-hybrid cells, primary screen, cell-based, luminescence, CHO-S, Gal4-NCOR/VP16-NR2E3; inhibition of corepressor binding, % at 3.98 µM; luciferase; 360,000 tested, 0.35% active; Photoreceptor-specific nuclear receptor (Homo sapiens), Q9Y5X4;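 active = inhibition above the mean of all tested compounds plus 3 SD, cut at about 70% in these data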;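 also: 0% = DMSO with NR2E3 transfected cells and 100% = cells lacking NR2E3 construct; higher means lower luciferase signal from less NR2E3 corepressor binding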
HIF act: HIF pathway transcriptional activators, primary screen, cell-based, U2OS HRE-luciferase, luminescence. U2OS HRE-luciferase reporter; normalized: DMSO 0%, desferrioxamine 100%. activation, % at 7.5 µM (by protocol). 300,000 tested, 0.32% active;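 active = mean activation of at least 10% of the iron chelator positive control signal, with at least half of replicates also reaching 10%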
LMP1 NFkB inh: EBV LMP1-driven NF-kappaB luciferase reporter inhibitors, primary screen, cell-based, luminescence, single point | LMP1-induced NF-kappaB luciferase reporter cells | inhibition, % at 12.5 µM | 350,000 tested, 0.69% active; in the data active = inhibition above about 41%;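 also: 0% = neutral control wells and 100% = reference inhibitor control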
Starred values were filed as active, the others as inactive; / = not tested or not shown.

SMILES	TROY signal inh	NR2E3 ag-1	NR2E3 ag-2	HIF act	LMP1 NFkB inh
COc1cccc(/C=C/c2nc(C#N)c(NCC(C)C)o2)c1	-17	4	-42	0	-10
COc1cc(C2Nc3ccc4ccccc4c3C3=C2C(=O)CC(C)(C)C3)ccc1OC(C)C(=O)O (configuration not stated)	33	-4	-25	-1	-8
CSc1oc(-c2ccc(F)cc2)nc1S(=O)(=O)c1ccc(F)cc1	9	0	-24	0	89*
CS(=O)(=O)N(Cc1ccc(Cl)cc1)c1ccc(C(=O)N/N=C/c2cc3ccccc3nc2Cl)cc1	0	-4	-3	0	58*
CCOc1ccccc1NC(=O)CSc1ncnc2c1oc1ccccc12	13	7	11	69*	-6
CC(=O)NCCNC(=O)C1(C)Cc2c(-c3ccc(NC(C)=O)cc3)ccnc2O1 (configuration not stated)	4	/	-43	/	/
CC(=O)Nc1ccc(C=NNC(=O)CCCC(=O)NN=Cc2ccc(NC(C)=O)cc2)cc1	2	/	-9	/	81*
O=C(Nc1ccc(N2CCOCC2)cc1)c1cnccn1	60*	0	-84	-2	63*
CC1(c2ccc([N+](=O)[O-])cc2)NC(=O)N(CC(=O)Nc2cccnc2Cl)C1=O (configuration not stated)	-9	0	-9	0	-12
CCOc1ccc(NC(=O)CCCc2cc(-c3ccc(OCC)cc3)on2)cc1	-6	1	-4	0	18
COc1cccc(C2Nc3ccc4ccccc4c3C3=C2C(=O)CC(C)(C)C3)c1OCC(=O)O (configuration not stated)	-4	4	-7	0	55*
O=C(NN=C(c1ccccc1)c1ccccn1)c1ccccc1	-20	/	16	/	7
CC(C)(C)c1ccc(/C=N/NC(=O)c2ccccn2)cc1	52*	-1	-125	-3	13
Cc1ccccc1OC(C)c1nc(-c2ccccc2)no1 (configuration not stated)	/	0	2	0	-4
C[C@]12c3[nH]c4ccc(Cl)cc4c3CCN1C(=O)[C@@H](CC(=O)NCCc1ccccn1)C[C@@H]2C(=O)N1CCCCC1	7	/	-13	/	-18
O=C(CCCN1C(=O)/C(=C/c2ccccc2Cl)SC1=S)NNC(=O)c1ccc(Cl)cc1	66*	0	-9	-2	21
COc1ccc(N=CC2=C(O)c3ccccc3C2=O)cc1	74*	6	-160	0	37
O=C(CSc1ncnc2c1oc1ccccc12)Nc1ccccc1F	16	4	-11	0	-1
CC(C)Cc1ccccc1O	/	-4	/	0	/
Cc1ccc(/C=C/C(=O)c2ccccc2O)cc1	-63	3	-18	2	3
COc1cc(/C=C/C(=O)c2cccc([N+](=O)[O-])c2)cc(OC)c1OC	36	-3	11	1	16
O=C(N/N=C/c1ccccn1)c1ccc(N/N=C/c2ccccn2)cc1	-1	3	6	1	4
C=CC[C@@H](CC(=O)N[C@@H](CO)Cc1ccccc1)C(=O)N[C@@H](COC(=O)[C@H](CC=C)CC(=O)OC(C)(C)C)Cc1c[nH]c2ccccc12	19	/	-13	/	2
O=C(N/N=C/c1ccccn1)c1ccc(Br)cc1	15	-3	0	16*	-9
Cc1c(/C=N/Nc2nc3ccccc3[nH]2)c2ccccc2n1C	55*	-3	16	8	-28
COc1ccc2ccccc2c1/C=N/Nc1ccc(Cl)c(C(=O)O)c1	-4	-1	-81	0	-11
CS(=O)(=O)c1ccc(C(=O)OCc2nnc(-c3ccc(Cl)cc3)o2)cc1[N+](=O)[O-]	66*	1	-1	1	-10
C[C@H]1CN(S(=O)C(C)(C)C)[C@@H](CCO)/C1=C\CCO (some centres not stated)	-4	/	-18	/	3
CC(=O)Nc1ccc2[nH]c3ccccc3c2c1	-15	0	-25	0	8
